Data reported in ChEMBL document CHEMBL1129477, “Structure-activity relationships of the quinolone antibacterials against mycobacteria: effect of structural changes at N-1 and C-7” (J Med Chem, 1996).
≈ marks a conversion by molar mass, not a printed value.

How the values were obtained:
Format in all cases: functional
Escherichia coli = experiment: Anti-bacterial activity was tested against Gram-negative EC-1 bacterium
Method in brief: (§1)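 Standard microtitration MIC determination (µg/mL) against four representative Gram-negative and Gram-positive bacterial strains.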

[1] = test system: Mycolicibacterium smegmatis; experiment: Anti-bacterial activity tested against Mycobacterium smegmatis (ATCG 19420)
Staphylococcus aureus = experiment: Anti-bacterial activity was tested against Gram-positive SA-13 bacterium; method in brief: as §1
Pseudomonas aeruginosa = experiment: Anti-bacterial activity tested against Gram-negative PA-7 bacterium; method in brief: as §1
Streptococcus pyogenes = experiment: Anti-bacterial activity tested against Gram-positive SP1-1 bacterium; method in brief: as §1
[2] = test system: Mycolicibacterium fortuitum; experiment: Anti-bacterial activity tested against Mycobacterium fortuitum (ATCG 6841)

SMILES | MIC (Escherichia coli) [µg/mL] | MIC [1] [µg/mL] | MIC (Staphylococcus aureus) [µg/mL] | MIC (Pseudomonas aeruginosa) [µg/mL] | MIC (Streptococcus pyogenes) [µg/mL] | MIC [2] [µg/mL]
CC(C)NCC1CCN(c2cc3c(cc2F)c(=O)c(C(=O)O)cn3C2CC2)C1 (configuration not stated) | 0.4 (≈ 1.03 µM) | 0.5 (≈ 1.29 µM) | 0.4 (≈ 1.03 µM) | 3.1 (≈ 8 µM) | 1.6 (≈ 4.13 µM) | 0.25 (≈ 0.645 µM)
NC1CCN(c2cc3c(cc2F)c(=O)c(C(=O)O)cn3C2CCC2)C1 (configuration not stated) | 0.4 (≈ 1.16 µM) | 1 (≈ 2.9 µM) | 3.1 (≈ 8.98 µM) | 1.6 (≈ 4.63 µM) | 1.6 (≈ 4.63 µM) | 1 (≈ 2.9 µM)
CC1CN(c2cc3c(cc2F)c(=O)c(C(=O)O)cn3C2CCC2)CC(C)N1 (configuration not stated) | 0.4 (≈ 1.07 µM) | 0.5 (≈ 1.34 µM) | 3.1 (≈ 8.3 µM) | 3.1 (≈ 8.3 µM) | > 3.1 | 0.13 (≈ 0.348 µM)
CC1CN(c2cc3c(cc2F)c(=O)c(C(=O)O)cn3C(C)C)CCN1 (configuration not stated) | 0.8 (≈ 2.3 µM) | 2 (≈ 5.76 µM) | 3.1 (≈ 8.92 µM) | 3.1 (≈ 8.92 µM) | > 3.1 | 0.5 (≈ 1.44 µM)
O=C(O)c1cn(C2CC2)c2cc(N3CCNCC3)c(F)cc2c1=O [CIPROFLOXACIN] | – | 0.25 (≈ 0.754 µM) | – | 0.2 (≈ 0.604 µM) | 0.4 (≈ 1.21 µM) | 0.06 (≈ 0.181 µM)
CCN1CCN(c2cc3c(cc2F)c(=O)c(C(=O)O)cn3C2CC2)CC1 [ENROFLOXACIN] | 0.05 (≈ 0.139 µM) | 0.13 (≈ 0.362 µM) | 0.2 (≈ 0.556 µM) | 0.8 (≈ 2.23 µM) | 0.8 (≈ 2.23 µM) | 0.06 (≈ 0.167 µM)
CC(C)CN1CCN(c2cc3c(cc2F)c(=O)c(C(=O)O)cn3C2CC2)CC1 | 0.2 (≈ 0.516 µM) | 0.25 (≈ 0.645 µM) | 0.4 (≈ 1.03 µM) | 1.6 (≈ 4.13 µM) | 1.6 (≈ 4.13 µM) | 1 (≈ 2.58 µM)
CC1CN(c2cc3c(cc2F)c(=O)c(C(=O)O)cn3C2CC2)CC(C)N1 (configuration not stated) | 0.05 (≈ 0.139 µM) | 0.13 (≈ 0.362 µM) | 0.4 (≈ 1.11 µM) | 0.8 (≈ 2.23 µM) | > 3.1 | 0.06 (≈ 0.167 µM)
CC1CN(c2cc3c(cc2F)c(=O)c(C(=O)O)cn3C(C)C)CC(C)N1 (configuration not stated) | 1.6 (≈ 4.43 µM) | 2 (≈ 5.53 µM) | 3.1 (≈ 8.58 µM) | > 3.1 | > 3.1 | 0.5 (≈ 1.38 µM)
CC(C)(C)n1cc(C(=O)O)c(=O)c2cc(F)c(N3CCNCC3)cc21 | 0.2 (≈ 0.576 µM) | 0.13 (≈ 0.374 µM) | 0.8 (≈ 2.3 µM) | 0.4 (≈ 1.15 µM) | 1.6 (≈ 4.61 µM) | < 0.03
C[C@@H]1CN(c2c(F)c(N)c3c(=O)c(C(=O)O)cn(C4CC4)c3c2F)C[C@H](C)N1 [SPARFLOXACIN] | 0.025 (≈ 0.0637 µM) | 0.13 (≈ 0.331 µM) | 0.05 (≈ 0.127 µM) | 0.8 (≈ 2.04 µM) | 0.1 (≈ 0.255 µM) | 0.06 (≈ 0.153 µM)
CCn1cc(C(=O)O)c(=O)c2cc(F)c(N3CCNC(C)C3)cc21 (configuration not stated) | 0.2 (≈ 0.6 µM) | 2 (≈ 6 µM) | 3.1 (≈ 9.3 µM) | > 3.1 | > 3.1 | 1 (≈ 3 µM)
NC1CCN(c2cc3c(cc2F)c(=O)c(C(=O)O)cn3C2CC2)C1 (configuration not stated) | 0.05 (≈ 0.151 µM) | 0.25 (≈ 0.754 µM) | 0.4 (≈ 1.21 µM) | 0.2 (≈ 0.604 µM) | 0.8 (≈ 2.41 µM) | < 0.03

Other lines, results leading:

MIC (Escherichia coli) [µg/mL] | MIC [1] [µg/mL] | MIC (Staphylococcus aureus) [µg/mL] | MIC (Pseudomonas aeruginosa) [µg/mL] | MIC (Streptococcus pyogenes) [µg/mL] | MIC [2] [µg/mL] | SMILES
0.8 (≈ 1.74 µM) | 2 (≈ 4.35 µM) | 0.4 (≈ 0.871 µM) | 3.1 (≈ 6.75 µM) | 3.1 (≈ 6.75 µM) | 1 (≈ 2.18 µM) | CCCCN1CCN(c2cc3c(cc2F)c(=O)c(C(=O)O)cn3-c2ccc(F)cc2F)CC1
0.1 (≈ 0.248 µM) | 0.5 (≈ 1.24 µM) | 0.4 (≈ 0.992 µM) | 0.2 (≈ 0.496 µM) | 0.4 (≈ 0.992 µM) | 0.25 (≈ 0.62 µM) | O=C(O)c1cn(-c2ccc(F)cc2F)c2cc(N3CCNCC3)c(F)cc2c1=O
0.1 (≈ 0.24 µM) | 0.5 (≈ 1.2 µM) | 0.4 (≈ 0.958 µM) | 0.8 (≈ 1.92 µM) | 0.4 (≈ 0.958 µM) | 0.13 (≈ 0.311 µM) | CC1CN(c2cc3c(cc2F)c(=O)c(C(=O)O)cn3-c2ccc(F)cc2F)CCN1 (configuration not stated) [TEMAFLOXACIN]
0.1 (≈ 0.268 µM) | 0.5 (≈ 1.34 µM) | 0.8 (≈ 2.14 µM) | 1.6 (≈ 4.28 µM) | 0.8 (≈ 2.14 µM) | 0.5 (≈ 1.34 µM) | CCNCC1CCN(c2cc3c(cc2F)c(=O)c(C(=O)O)cn3C2CC2)C1 (configuration not stated)
0.4 (≈ 0.927 µM) | 1 (≈ 2.32 µM) | 0.4 (≈ 0.927 µM) | 3.1 (≈ 7.19 µM) | 0.8 (≈ 1.85 µM) | 0.25 (≈ 0.579 µM) | CCC1CN(c2cc3c(cc2F)c(=O)c(C(=O)O)cn3-c2ccc(F)cc2F)CCN1 (configuration not stated)
3.1 (≈ 6.75 µM) | 4 (≈ 8.71 µM) | 0.8 (≈ 1.74 µM) | > 3.1 | > 3.1 | 2 (≈ 4.35 µM) | CC(C)CN1CCN(c2cc3c(cc2F)c(=O)c(C(=O)O)cn3-c2ccc(F)cc2F)CC1
3.1 (≈ 8.58 µM) | 8 (≈ 22.1 µM) | 3.1 (≈ 8.58 µM) | > 3.1 | 3.1 (≈ 8.58 µM) | 2 (≈ 5.53 µM) | CNCC1CCN(c2cc3c(cc2F)c(=O)c(C(=O)O)cn3C(C)C)C1 (configuration not stated)
0.4 (≈ 0.898 µM) | 0.5 (≈ 1.12 µM) | 0.2 (≈ 0.449 µM) | 1.6 (≈ 3.59 µM) | 0.1 (≈ 0.224 µM) | 0.5 (≈ 1.12 µM) | CCNCC1CCN(c2cc3c(cc2F)c(=O)c(C(=O)O)cn3-c2ccc(F)cc2F)C1 (configuration not stated)
0.4 (≈ 0.927 µM) | 1 (≈ 2.32 µM) | 0.2 (≈ 0.464 µM) | 1.6 (≈ 3.71 µM) | 0.8 (≈ 1.85 µM) | 0.5 (≈ 1.16 µM) | CCN1CCN(c2cc3c(cc2F)c(=O)c(C(=O)O)cn3-c2ccc(F)cc2F)CC1
0.2 (≈ 0.479 µM) | 0.5 (≈ 1.2 µM) | 0.2 (≈ 0.479 µM) | 0.8 (≈ 1.92 µM) | 1.6 (≈ 3.83 µM) | 0.25 (≈ 0.599 µM) | CN1CCN(c2cc3c(cc2F)c(=O)c(C(=O)O)cn3-c2ccc(F)cc2F)CC1
0.2 (≈ 0.464 µM) | 0.25 (≈ 0.579 µM) | 0.1 (≈ 0.232 µM) | 0.8 (≈ 1.85 µM) | 0.1 (≈ 0.232 µM) | 0.13 (≈ 0.301 µM) | CNCC1CCN(c2cc3c(cc2F)c(=O)c(C(=O)O)cn3-c2ccc(F)cc2F)C1 (configuration not stated)
